Reference: ChEMBL document CHEMBL5303300, “EUbOPEN Chemogenomics Library - Multiplex” (2023)
Values joined by “and” are separate entries in the source; they are usually repeats but may differ in a detail not shown here. Identical values can stand only once.

Test system: U2OS
Assay: Multiplex assay against U2OS
Type: toxicity, cell-based
Conditions: human, number of replicates 2
In short: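 Imaging took place on a CQ1 microscope at 37°C and 5% CO2 once compound had been added to live cells stained at seeding with Hoechst33342, BioTracker Green Microtubule Cytoskeleton Dye, MitoTracker Red and Annexin V Alexa Fluor 680. CellPathfinder machine-learning gating classed cells as Hoechst high-intensity objects or normal cells, classed normal cells as having healthy, pyknosed or fragmented nuclei, and classed pyknosed cells as mitotic or apoptotic. Tubulin, mitochondrial-mass and membrane-permeability phenotypes are per cents of the healthy-nucleus cells.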

[1] = 12 h, 1 µM, compound concentration 1 uM
[2] = 12 h, 10 µM, compound concentration 10 uM
[3] = 24 h, 1 µM, compound concentration 1 uM
[4] = 24 h, 10 µM, compound concentration 10 uM
[5] = 48 h, 1 µM, compound concentration 1 uM
[6] = 48 h, 10 µM, compound concentration 10 uM

CS(=O)(=O)c1ccc(C(=O)Nc2cccc(COc3ccc(Br)cc3CN3CC[C@H](O)C3)c2)cc1.O=CO
Population Apoptotic (%) [1]: 100% and 72%
Population Fragmented Nuclei (%) [1]: 8% and 2%
Population Healthy Nuclei (%) [1]: 84% and 83%
Population Hoechst High Intensity Objects (%) [1]: 0%
Population Normal (%) [1]: 100%
Population Apoptotic (%) [2]: 100% and 70%
Population Healthy Nuclei (%) [2]: 68% and 78%
Population Hoechst High Intensity Objects (%) [2]: 0%
Population Normal (%) [2]: 100% and 99%
Population Apoptotic (%) [3]: 50%
Population Fragmented Nuclei (%) [3]: 4% and 3%
Population Healthy Nuclei (%) [3]: 85% and 86%
Population Hoechst High Intensity Objects (%) [3]: 0%
Population Mitotic Cells (%) [3]: 50% and 31%
Population Normal (%) [3]: 100% and 99%
Population Apoptotic (%) [4]: 88% and 75%
Population Healthy Nuclei (%) [4]: 58% and 73%
Population Hoechst High Intensity Objects (%) [4]: 0%
Population Mitotic Cells (%) [4]: 11% and 24%
Population Normal (%) [4]: 100%
Population Apoptotic (%) [5]: 54% and 76%
Population Fragmented Nuclei (%) [5]: 4% and 1%
Population Healthy Nuclei (%) [5]: 84% and 89%
Population Hoechst High Intensity Objects (%) [5]: 0%
Population Mitotic Cells (%) [5]: 45% and 23%
Population Normal (%) [5]: 100% and 99%
Population Apoptotic (%) [6]: 75% and 80%
Population Healthy Nuclei (%) [6]: 54% and 69%
Population Hoechst High Intensity Objects (%) [6]: 0%
Population Mitotic Cells (%) [6]: 25% and 19%
Population Normal (%) [6]: 100% and 99%

CS(=O)(=O)c1ccc(C(=O)Nc2cccc(COc3ccc(Br)cc3CN3CCC[C@H](O)C3)c2)c(Cl)c1.O=CO
Population Healthy Nuclei (%) [1]: 84% and 83%
Population Hoechst High Intensity Objects (%) [1]: 0%
Population Pyknosed Nuclei (%) [1]: 15%
Population Apoptotic (%) [2]: 66% and 52%
Population Healthy Nuclei (%) [2]: 69% and 75%
Population Hoechst High Intensity Objects (%) [2]: 0%
Population Pyknosed Nuclei (%) [2]: 15% and 18%
Population Healthy Nuclei (%) [3]: 74% and 83%
Population Hoechst High Intensity Objects (%) [3]: 0%
Population Apoptotic (%) [4]: 90%
Population Healthy Nuclei (%) [4]: 65% and 70%
Population Hoechst High Intensity Objects (%) [4]: 0%
Population Apoptotic (%) [5]: 77% and 76%
Population Healthy Nuclei (%) [5]: 53% and 83%
Population Hoechst High Intensity Objects (%) [5]: 0%
Population Pyknosed Nuclei (%) [5]: 19%
Population Apoptotic (%) [6]: 93% and 86%
Population Healthy Nuclei (%) [6]: 43% and 57%
Population Hoechst High Intensity Objects (%) [6]: 0%
Population Pyknosed Nuclei (%) [6]: 34% and 29%

Cc1cc(C2CCCNC2)ccc1Nc1ncc(Br)c(NCc2cccc3c2C(C)(C)C(=O)N3)n1 (stereo not given)
Population Apoptotic (%) [1]: 50% and 63%
Population Healthy Nuclei (%) [1]: 57% and 78%
Population Hoechst High Intensity Objects (%) [1]: 0%
Population Membrane Permeable-Phenotype (%) [1]: 31% and 29%
Population Mitochondria Different-Phenotype (%) [1]: 9% and 19%
Population Mitotic Cells (%) [1]: 50% and 36%
Population Normal (%) [1]: 100%
Population Pyknosed Nuclei (%) [1]: 10% and 11%
Population Tubulin-Different-Phenotype (%) [1]: 65% and 44%
Total Cell Count [1]: 56 and 99
Population Apoptotic (%) [2]: 82% and 73%
Population Fragmented Nuclei (%) [2]: 28% and 14%
Population Healthy Nuclei (%) [2]: 42% and 69%
Population Hoechst High Intensity Objects (%) [2]: 0%
Population Membrane Permeable-Phenotype (%) [2]: 24% and 20%
Population Mitochondria Different-Phenotype (%) [2]: 56% and 54%
Population Mitotic Cells (%) [2]: 17% and 26%
Population Normal (%) [2]: 100%
Population Pyknosed Nuclei (%) [2]: 28% and 16%
Population Tubulin-Different-Phenotype (%) [2]: 88% and 83%
Population Apoptotic (%) [3]: 70% and 51%
Population Healthy Nuclei (%) [3]: 54% and 72%
Population Hoechst High Intensity Objects (%) [3]: 1% and 0%
Population Membrane Permeable-Phenotype (%) [3]: 17% and 15%
Population Mitochondria Different-Phenotype (%) [3]: 34% and 21%
Population Mitotic Cells (%) [3]: 30% and 48%
Population Normal (%) [3]: 98% and 100%
Population Pyknosed Nuclei (%) [3]: 18% and 21%
Population Tubulin-Different-Phenotype (%) [3]: 75% and 58%
Total Cell Count [3]: 54 and 125
Population Apoptotic (%) [4]: 88% and 66%
Population Fragmented Nuclei (%) [4]: 27% and 10%
Population Hoechst High Intensity Objects (%) [4]: 0%
Population Membrane Permeable-Phenotype (%) [4]: 66% and 31%
Population Mitochondria Different-Phenotype (%) [4]: 66% and 61%
Population Mitotic Cells (%) [4]: 12% and 33%
Population Normal (%) [4]: 100% and 99%
Population Pyknosed Nuclei (%) [4]: 53% and 25%
Population Tubulin-Different-Phenotype (%) [4]: 88% and 82%
Population Apoptotic (%) [5]: 87% and 70%
Population Fragmented Nuclei (%) [5]: 8% and 20%
Population Healthy Nuclei (%) [5]: 74% and 64%
Population Hoechst High Intensity Objects (%) [5]: 0% and 1%
Population Membrane Permeable-Phenotype (%) [5]: 13% and 14%
Population Mitochondria Different-Phenotype (%) [5]: 16% and 21%
Population Mitotic Cells (%) [5]: 12% and 30%
Population Normal (%) [5]: 100% and 98%
Population Pyknosed Nuclei (%) [5]: 17% and 15%
Population Tubulin-Different-Phenotype (%) [5]: 63% and 46%
Total Cell Count [5]: 175 and 65
Population Apoptotic (%) [6]: 91% and 87%
Population Fragmented Nuclei (%) [6]: 19% and 8%
Population Hoechst High Intensity Objects (%) [6]: 0% and 2%
Population Membrane Permeable-Phenotype (%) [6]: 100% and 43%
Population Mitochondria Different-Phenotype (%) [6]: 50% and 83%
Population Mitotic Cells (%) [6]: 8% and 12%
Population Normal (%) [6]: 100% and 97%
Population Pyknosed Nuclei (%) [6]: 76% and 43%
Population Tubulin-Different-Phenotype (%) [6]: 100% and 82%
